Measured values reported in ChEMBL document CHEMBL3045292, “Synthesis and herbicidal activity of 2-(7-fluoro-3-oxo- 3,4-dihydro-2H-benzo[b][1,4]oxazin-6-yl)isoindoline-1,3-diones” (J Agric Food Chem, 2005).

Assays:
Abutilon theophrasti [1] = test: Herbicidal activity against Abutilon theophrasti (velvetleaf) assessed as weed growth inhibition at 75 g/ha post-emergence treatment […]; assay type: functional; conditions: read-out: GI
In short: (§1)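 Pot-grown plants in the greenhouse, in clay soil (pH 6.5, 1.6% organic matter, 37.3% clay, CEC 12.1 cmol/kg). Compound was made up as a 100 g/L emulsified concentrate (DMF, Tween-80), diluted in water and sprayed at 75 g ai/ha. Pre-emergence spraying was 24 h after sowing; post-emergence at two-leaf (dicots) or one-leaf (monocots) stage. Untreated and DMF controls. Percent growth inhibition scored visually 15 days post-treatment.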

Chenopodium album [2] = test: Herbicidal activity against fat hen Chenopodium album assessed as weed growth inhibition at 75 g/ha post-emergence treatment […]; assay type: functional; conditions: read-out: GI; in short: as §1
Echinochloa crus-galli [3] = test: Herbicidal activity against Echinochloa crus-galli (barnyard grass) (barnyard grass) assessed as weed growth inhibition at 75 g/ha pre-emergence treatment […]; assay type: functional; conditions: read-out: GI; in short: as §1
Amaranthus blitum [4] = test: Herbicidal activity against Amaranthus blitum assessed as weed growth inhibition at 75 g/ha pre-emergence treatment […]; assay type: functional; conditions: read-out: GI; in short: as §1
Digitaria sanguinalis [5] = test: Herbicidal activity against crabgrass Digitaria sanguinalis(hairy crabgrass) assessed as weed growth inhibition at 75 g/ha post-emergence treatment […]; assay type: functional; conditions: read-out: GI; in short: as §1
Chenopodium album [6] = test: Herbicidal activity against fat hen Chenopodium album assessed as weed growth inhibition at 75 g/ha pre-emergence treatment […]; assay type: functional; conditions: read-out: GI; in short: as §1
Abutilon theophrasti [7] = test: Herbicidal activity against Abutilon theophrasti (velvetleaf) assessed as weed growth inhibition at post-emergence treatment […]; assay type: functional, organism-based; in short: as §1
Setaria viridis [8] = test: Herbicidal activity against Setaria viridis (green foxtail) assessed as weed growth inhibition at 75 g/ha pre-emergence treatment […]; assay type: functional; conditions: read-out: GI; in short: as §1
Amaranthus blitum [9] = test: Herbicidal activity against Amaranthus blitum assessed as weed growth inhibition at 75 g/ha post-emergence treatment […]; assay type: functional; conditions: read-out: GI; in short: as §1
Setaria viridis [10] = test: Herbicidal activity against Setaria viridis (green foxtail) assessed as weed growth inhibition at 75 g/ha post-emergence treatment […]; assay type: functional; conditions: read-out: GI; in short: as §1
Abutilon theophrasti [11] = test: Herbicidal activity against Abutilon theophrasti (velvetleaf) assessed as weed growth inhibition at 75 g/ha pre-emergence treatment […]; assay type: functional; conditions: read-out: GI; in short: as §1
Digitaria sanguinalis [12] = test: Herbicidal activity against crabgrass Digitaria sanguinalis(hairy crabgrass) assessed as weed growth inhibition at post-emergence treatment […]; assay type: functional, organism-based; in short: as §1
Echinochloa crus-galli [13] = test: Herbicidal activity against Echinochloa crus-galli (barnyard grass) (barnyard grass) assessed as weed growth inhibition at 75 g/ha post-emergence treatment […]; assay type: functional; conditions: read-out: GI; in short: as §1
Digitaria sanguinalis [14] = test: Herbicidal activity against crabgrass Digitaria sanguinalis(hairy crabgrass) assessed as weed growth inhibition at 75 g/ha pre-emergence treatment […]; assay type: functional; conditions: read-out: GI; in short: as §1

O=C1COc2cc(F)c(N3C(=O)C4=C(CCCC4)C3=O)cc2N1CC#CI was tested, and the inhibition of growth at 75 g/ha (Abutilon theophrasti [1]) was > 80%, the inhibition of growth at 75 g/ha (Chenopodium album [2]) was > 80% and the inhibition of growth at 75 g/ha (Echinochloa crus-galli [3]) was > 80%. The inhibition of growth at 75 g/ha (Amaranthus blitum [4]) was > 80%, the inhibition of growth at 75 g/ha (Digitaria sanguinalis [5]) was > 80% and the inhibition of growth at 75 g/ha (Chenopodium album [6]) was > 80%. For the same compound, the IC50 (Abutilon theophrasti [7]) was 2.3 g/ha, the inhibition of growth at 75 g/ha (Setaria viridis [8]) was > 80% and the inhibition of growth at 75 g/ha (Amaranthus blitum [9]) was > 80%. The inhibition of growth at 75 g/ha (Setaria viridis [10]) was > 80%, the inhibition of growth at 75 g/ha (Abutilon theophrasti [11]) was > 80% and the IC50 (Digitaria sanguinalis [12]) was 3.8 g/ha. The inhibition of growth at 75 g/ha (Echinochloa crus-galli [13]) was > 80% and the inhibition of growth at 75 g/ha (Digitaria sanguinalis [14]) was > 80%.
With Cc1ccc2c(c1)C(=O)N(c1cc3c(cc1F)OC(C)C(=O)N3CC#CI)C2=O (configuration not stated) the inhibition of growth at 75 g/ha (Abutilon theophrasti [1]) was > 80%, the inhibition of growth at 75 g/ha (Chenopodium album [2]) was > 80% and the inhibition of growth at 75 g/ha (Echinochloa crus-galli [3]) was < 50%. The inhibition of growth at 75 g/ha (Amaranthus blitum [4]) was > 80%, the inhibition of growth at 75 g/ha (Digitaria sanguinalis [5]) was < 50% and the inhibition of growth at 75 g/ha (Chenopodium album [6]) was > 80%. The IC50 (Abutilon theophrasti [7]) was 30 g/ha, the inhibition of growth at 75 g/ha (Setaria viridis [8]) was < 50% and the inhibition of growth at 75 g/ha (Amaranthus blitum [9]) was > 80%. The inhibition of growth at 75 g/ha (Setaria viridis [10]) was < 50%, the inhibition of growth at 75 g/ha (Abutilon theophrasti [11]) was > 80% and the IC50 (Digitaria sanguinalis [12]) was > 1800 g/ha. For the same compound, the inhibition of growth at 75 g/ha (Echinochloa crus-galli [13]) was < 50% and the inhibition of growth at 75 g/ha (Digitaria sanguinalis [14]) was < 50%.
With CN1C(=O)COc2cc(F)c(N3C(=O)c4ccc(F)cc4C3=O)cc21 the inhibition of growth at 75 g/ha (Abutilon theophrasti [1]) was < 50%, the inhibition of growth at 75 g/ha (Chenopodium album [2]) was < 50% and the inhibition of growth at 75 g/ha (Echinochloa crus-galli [3]) was < 50%. For the same compound, the inhibition of growth at 75 g/ha (Amaranthus blitum [4]) was < 50%, the inhibition of growth at 75 g/ha (Digitaria sanguinalis [5]) was < 50% and the inhibition of growth at 75 g/ha (Chenopodium album [6]) was < 50%. For the same compound, the IC50 (Abutilon theophrasti [7]) was 161 g/ha, the inhibition of growth at 75 g/ha (Setaria viridis [8]) was < 50% and the inhibition of growth at 75 g/ha (Amaranthus blitum [9]) was < 50%. The inhibition of growth at 75 g/ha (Setaria viridis [10]) was < 50%, the inhibition of growth at 75 g/ha (Abutilon theophrasti [11]) was < 50% and the IC50 (Digitaria sanguinalis [12]) was 172 g/ha. The inhibition of growth at 75 g/ha (Echinochloa crus-galli [13]) was < 50% and the inhibition of growth at 75 g/ha (Digitaria sanguinalis [14]) was < 50%.
